Screening results as filed in PubChem.
Hits are enriched below; roughly 2.5% of the tested compounds scored in any of these assays.
NadD block – inhibitors of Staphylococcus aureus NadD; purified NadD enzyme, colorimetric absorbance read-out; inhibition, % at 20 µM; 360,000 tested, 0.78% active; in the data active = inhibition above about 26%
B2AR ag – activates human beta-2 adrenergic receptor causing internalization. response, % (test concentration not listed). Am2.2-beta2AR cells, FAP receptor internalization, flow cytometry. 340,000 tested, 0.43% active. P07550;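 active = response above a set limit, near 3 SD of response in nonfluorescent compounds, cut at about 42% in these data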
GRK2 aptamer HTS – human GRK2 inhibition via aptamer displacement | P25098 | inhibition of aptamer binding, % at 10 µM | bead flow cytometry, FAM-aptamer displacement from GRK2 | AID 488847 | 330,000 tested, 0.59% active;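 active = inhibition of aptamer binding above 40%, roughly 3 SD of noise, on plates passing a quality check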;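 also: median bead fluorescence of bound FAM aptamer so fluorescent compounds give negative values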
ABHD5 PLIN5 PPI – blocks binding of human ABHD5 to perilipin-5; Q00G26+Q8WTS1; Split G. princeps luciferase complementation, luminescence, 4 h; inhibition, % at 4 µM; 360,000 tested, 0.78% active; AID 602281;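 active = inhibition above the mean inhibition across every tested compound plus 3 SD, cut at about 22% in these data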;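 also: 0% = DMSO only wells and the 100% control is not disclosed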
Target sequence (Q00G26 whole entry, looked up): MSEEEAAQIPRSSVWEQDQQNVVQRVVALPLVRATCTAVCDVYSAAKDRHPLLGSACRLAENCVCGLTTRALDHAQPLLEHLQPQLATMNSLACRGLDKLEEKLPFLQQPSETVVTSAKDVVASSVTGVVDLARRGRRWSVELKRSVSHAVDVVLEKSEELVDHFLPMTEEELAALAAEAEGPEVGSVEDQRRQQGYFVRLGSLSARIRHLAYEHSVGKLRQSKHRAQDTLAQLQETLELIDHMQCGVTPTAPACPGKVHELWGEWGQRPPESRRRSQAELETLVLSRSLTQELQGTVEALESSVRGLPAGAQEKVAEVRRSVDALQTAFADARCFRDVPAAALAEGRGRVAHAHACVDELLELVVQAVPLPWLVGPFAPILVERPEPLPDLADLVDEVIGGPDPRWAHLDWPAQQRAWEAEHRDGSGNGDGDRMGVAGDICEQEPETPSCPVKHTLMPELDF
Target sequence (Q8WTS1 whole entry, looked up): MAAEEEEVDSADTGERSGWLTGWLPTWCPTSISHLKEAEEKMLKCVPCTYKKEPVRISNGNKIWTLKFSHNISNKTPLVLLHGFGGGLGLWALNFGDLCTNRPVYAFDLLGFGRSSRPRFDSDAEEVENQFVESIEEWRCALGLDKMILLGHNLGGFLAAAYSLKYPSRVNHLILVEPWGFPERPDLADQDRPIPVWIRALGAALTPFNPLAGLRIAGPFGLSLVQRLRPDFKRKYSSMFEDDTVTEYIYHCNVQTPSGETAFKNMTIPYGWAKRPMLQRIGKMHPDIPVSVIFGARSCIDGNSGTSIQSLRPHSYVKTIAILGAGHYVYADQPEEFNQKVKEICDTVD
SENP1 FRET inh – blocks the human SENP1 SUMO protease catalytic domain | recombinant SENP1 catalytic domain, CyPet-SUMO1-YPet FRET cleavage | inhibition, % at 10 µM | 360,000 tested, 0.21% active;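 active = inhibition at least 30% at 10 µM, raw YFP signal under a set limit, fluorescence ratio 0.5 to 1.5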;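 also: 0% = enzyme with DMSO and 100% = no enzyme wells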
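Controls: no-enzyme wells low, DMSO-plus-enzyme wells high control. Test system: human recombinant His6-tagged SENP1 catalytic domain enzyme. Reagent: SFCypet-SUMO1-SFYpet FRET protein substrate, 25 nM final. Doses: one dose per compound, 10 µM, 0.5% DMSO. Detection: FRET, CFP and YFP emission. Timing: 50 min reaction at room temperature.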
SENP1 conf – confirmation of human SENP1 SUMO protease inhibitors; shares compounds with SENP1 FRET inh; recombinant SENP1, CyPet-SUMO1-YPet FRET cleavage; inhibition, % at 10 µM; 520 tested, 34% active; AID 651678; in the data active = inhibition mostly above about 35%, no sharp cut-off; inactive = mostly below about 32%;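 also: 0% = enzyme with DMSO and 100% = no enzyme control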
SENP1 kinetic – SENP1 (human) inhibition, kinetic confirmation. shares compounds with SENP1 FRET inh. recombinant SENP1, CyPet-SUMO1-YPet FRET kinetic cleavage. inhibition, % at 10 µM. 520 tested, 26% active. AID 651690; in the data active = inhibition mostly above about 32%, no sharp cut-off; inactive = mostly below about 29%;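 also: 0% = DMSO with enzyme and 100% = no enzyme substrate only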
* hit, by the source's call; . = no result shown.

SMILES	NadD block	B2AR ag	GRK2 aptamer HTS	ABHD5 PLIN5 PPI	SENP1 FRET inh	SENP1 conf	SENP1 kinetic
CCCN(CCC)C(=O)Cn1c(=O)c2sccc2n2c(=S)sc(-c3ccccc3)c12	5	-8	0	-7	66*	47*	30
Cn1c(SCC(=O)NC(=O)NCc2ccccc2)nnc1C(F)(F)F	-3	-7	0	-2	2	.	.
O=c1ccc(=O)n(CCc2ccccn2)[nH]1	-8	-3	.	-10	3	.	.
CCOc1cccc(/C=C2\NC(=S)N(c3ccccc3)C2=O)c1O	-6	5	1	1	48*	45*	18
O=C(OCc1ccc(O)cc1)c1c(-c2ccsc2)oc2ccc(N3CCOCC3)cc12	-5	3	0	-9	36*	19	21
COC(=O)c1ccc(N/N=C/c2cc([N+](=O)[O-])cc(OC)c2O)cc1	7	2	1	-1	49*	5	-1
O=C(N/N=C/c1cc(Br)ccc1O)c1ccncc1	-9	5	4	-3	-31	.	.
CCN1C(=NCc2ccco2)N[C@@H](c2cccc(F)c2)C(C(=O)OC)=C1C	5	6	0	-18	-16	.	.
COC(=O)c1cc(=O)c2c(ccc3oc(=O)ccc32)[nH]1	2	.	.	-8	11	.	.
Nc1c2c(nc3ccc(Br)cc13)N(Cc1ccccc1)CC2	10	4	3	3	59*	13	9
O=C1C2=C(SCCS2)C(=O)N1CCCO	7	6	3	-1	54*	48*	29
N#C/C(C(N)=O)=C1/SC(Cc2ccc(F)cc2)C(=O)N1c1ccccc1 (stereo not drawn)	-2	0	0	-2	70*	-4	2
COc1ccc(N2C(=O)C3C(C2=O)C(C(=O)c2ccc(Cl)cc2)N2CCCC32)cc1 (stereo not drawn)	14	5	.	12	71*	77*	50*
N#Cc1ccc(NC(=O)Nc2cccc(C#N)c2)cc1	-7	13	0	-6	1	.	.
COc1cc(/C=C2\SC(=S)N(CCC(=O)NCCc3ccccc3)C2=O)cc(OC)c1OC	0	1	0	1	35*	13	16
COc1ccc(-c2cnnc(N/N=C/c3ccc(-c4ccc([N+](=O)[O-])cc4)o3)n2)cc1	4	10	.	1	36*	-2	9
Cc1cccc(N=C2NC(=O)S/C2=C\c2ccco2)c1	1	0	0	13	-27	.	.
O=S(=O)(Nc1cc(C(F)(F)F)ccc1N1CCOCC1)c1ccccc1	-4	4	1	-1	3	.	.
O=[N+]([O-])c1nn(-c2ccc3c(c2)OCCO3)n(O)c1=NCc1ccc(F)cc1Cl	-5	-5	1	2	62*	2	9
CC1(C)c2ssc(=S)c2-c2ccccc2N1C(=O)c1ccco1	-3	-1	0	-4	32*	4	9
COc1cc(/C=C/c2ccc3c([N+](=O)[O-])cccc3n2)ccc1OCC(=O)O	4	-7	9	2	54*	26	19
O=C1CCC[C@@H]2C[C@@]3(C[C@@H]4CCN1[C@H]24)Nc1cc([N+](=O)[O-])ccc1NC3=NC1CCCCC1	12	-16	.	-11	70*	32	23
Cc1ccccc1NS(=O)(=O)c1nnc(NC(=O)C(C)C)s1	-5	-1	1	11	-2	.	.
Cc1ccc2nc(SCC(=O)Nc3ccccc3N3CCOCC3)c(C#N)cc2c1	4	6	0	7	33*	-11	-12
Cc1c(N=Cc2c(O)n(C)c(=O)c3ccccc23)c(=O)n(-c2ccccc2)n1C	-6	7	4	2	-32	.	.
SMILES	NadD block	B2AR ag	GRK2 aptamer HTS	ABHD5 PLIN5 PPI	SENP1 FRET inh	SENP1 conf	SENP1 kinetic
Cc1cccc(C)c1NC(=O)CN(C)C(=O)CCc1nc2sc3c(c2c(=O)[nH]1)CCCC3	3	-6	3	-5	-28	.	.
O=C(c1ccccc1)[C@@H]1[C@@H]2C(=O)N(c3ccc(F)cc3)C(=O)[C@@H]2C2CCCN21 (stereo partly drawn)	4	2	1	17	76*	73*	48*
Cc1c(Cl)c([N+](=O)[O-])nn1CC(=O)N1CCN(C23CC4CC(CC(C4)C2)C3)CC1	4	7	0	-6	-3	.	.
Cc1c(N2C(=O)/C(=C/c3ccc(N(C)C)cc3)N(C)C2=S)c(=O)n(-c2ccccc2)n1C	4	10	.	22	67*	55*	38*
Cc1c(C=NNC(=O)c2ccc(Br)cc2)c2ccccn2c1C(=O)c1ccncc1	26	-1	0	-2	50*	30	18
O=C(Nc1ccc2nsnc2c1)N1CCCCC1	10	0	0	-7	31*	-8	-6
O=C(NC1CCCC1)C1CCN(S(=O)(=O)c2ccccc2)CC1	2	0	1	4	-1	.	.
Cc1[nH]c(=S)c(C#N)c(-c2ccccc2)c1C(=O)Nc1ccccc1	2	-2	0	-4	55*	-2	-9
Fc1ccc(-c2nnc(-c3ccc4ccccc4c3)o2)cc1	-11	2	.	2	1	.	.
O=[N+]([O-])c1ccc(-c2cn3c(n2)SCC3)cc1	-2	-8	0	-2	31*	9	9
COc1cc(-c2cnc3c(NC(C)=O)cc(-c4ccc(N5CCN(C)CC5)cc4)cn23)cc(OC)c1OC	1	.	.	4	34*	12	-1
Nc1nc(N=Nc2ccc(O)cc2)cc(=O)[nH]1	1	.	.	5	72*	65*	44*
Cc1ccc(NCC(=O)Nc2ccc(Br)cc2)cc1C	0	-3	0	-2	-1	.	.
CC(=O)Oc1ccc(/C=C2/SC(=S)N(Cc3ccccc3)C2=O)cc1	-5	-93	2	13	74*	6	8
C/C(=N\NC(=O)c1ccc(C)cc1C)c1ccc2c(c1)Nc1ccccc1S2	8	6	0	1	61*	6	-6
COc1ccc(/C=C2\SC(=S)N(CCC(=O)NC3=NCCS3)C2=O)cc1OC	5	6	0	-4	53*	9	17
CN(C)S(=O)(=O)c1ccc2c(c1)C(=NO)c1cc(S(=O)(=O)N(C)C)ccc1-2	-5	-1	1	1	1	.	.
